Assay results from different studies.
Each line is one published result; the experiments were not run side by side.
Target: Homeodomain-interacting protein kinase 4 (HIPK4, Homo sapiens, UniProt Q8NE63)
Residues used in one study (Q8NE63 1-616): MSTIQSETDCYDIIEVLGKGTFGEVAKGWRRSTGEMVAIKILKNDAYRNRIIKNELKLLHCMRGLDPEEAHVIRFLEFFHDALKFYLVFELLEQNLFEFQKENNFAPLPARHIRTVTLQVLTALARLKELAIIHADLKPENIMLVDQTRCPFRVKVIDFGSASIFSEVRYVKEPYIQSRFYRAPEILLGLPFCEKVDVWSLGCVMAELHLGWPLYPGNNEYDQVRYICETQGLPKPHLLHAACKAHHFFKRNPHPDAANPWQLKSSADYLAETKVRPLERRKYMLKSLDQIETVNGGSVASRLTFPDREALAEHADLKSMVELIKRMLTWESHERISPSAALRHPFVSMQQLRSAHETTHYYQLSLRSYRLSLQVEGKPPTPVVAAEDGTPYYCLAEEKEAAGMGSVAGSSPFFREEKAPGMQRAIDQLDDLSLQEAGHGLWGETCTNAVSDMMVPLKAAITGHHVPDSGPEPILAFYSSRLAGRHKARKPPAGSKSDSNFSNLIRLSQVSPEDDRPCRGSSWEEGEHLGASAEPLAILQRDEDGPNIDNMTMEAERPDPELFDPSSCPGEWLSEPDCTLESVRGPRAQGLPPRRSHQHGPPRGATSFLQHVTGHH

Cn1cc(Cl)c2c(Oc3c(F)cc(Nc4cc(Cl)nc(N)n4)cc3F)ccnc21 — remaining binding (cell-free assay, competition with immobilised ligand; 0.1 µM): 100%
Cc1cnc(Nc2ccc(C(=O)N3CCC(N4CCCC4)CC3)cc2)nc1-c1cc2ccccc2s1 — remaining binding (binding, competition with immobilised ligand; 1 µM): 1.3%
C[C@@H]1CN(c2cc(-c3n[nH]c4ccc(OC5(C)CC5)cc34)ncn2)C[C@H](C)O1 — remaining binding (cell-free assay, competition with immobilised ligand; 0.1 µM): 97%
C[C@@H](c1ccc(-n2cnc3c(N)ncnc32)cc1)N1CCc2nn(C)c(Cc3ccccc3)c2C1=O — remaining binding (binding, competition with immobilised ligand; 0.1 µM): 100%
FC(F)(F)Oc1cccc(-c2cnc3ccc(-c4ccncc4)nn23)c1 — remaining binding (cell-free assay, competition with immobilised ligand; 5 µM): 5.2%
c1cnn2ncc(-c3ccnc(N4CCC45COC5)n3)c2c1 — remaining binding (binding; 1 µM): 87%
O=C(NCCCN1CCOCC1)c1ccc(Nc2nccc(-c3cc4ccccc4s3)n2)cc1 — remaining binding (binding, competition with immobilised ligand; 1 µM): 5.8%
N[C@@H]1CCN(c2nccc(-c3cnn4ncccc34)n2)C1 — remaining binding (binding; 1 µM): 98%
CN(C)C(=O)Cn1cc(-c2nc([C@@](C)(c3ccc(-c4cnc(N)nc4)cc3)C3CC3)no2)cn1 — remaining binding (cell-free assay, competition with immobilised ligand; 1 µM): 70%
CC1CCCN1c1nccc(-c2cnn3ncccc23)n1 (stereo not shown) — remaining binding (binding; 1 µM): 97%
O=C(NCC1CCOCC1)c1n[nH]cc1NC(=O)c1c(F)cccc1F — remaining binding (binding, competition with immobilised ligand; 1 µM): 78%
O=C(NCCCN1CCOCC1)c1ccc(Nc2ncc(Cl)c(-c3ccc(Cl)s3)n2)cc1 — remaining binding (binding, competition with immobilised ligand; 1 µM): 14%
C[C@@H]1CCN(c2nccc(-c3cnn4ncccc34)n2)C1 — remaining binding (binding; 1 µM): 92%
CNC(=O)[C@@H]1CC[C@@H](n2c(-c3ccc4cnccc4c3)nc3ccc(C(=O)NCc4cccc(C(N)=O)c4)cc32)C1 — remaining binding (binding, competition with immobilised ligand; 1 µM): 100%
COc1ccc2c(c1)O[C@@H](c1ccc(OC)c(OC)c1)C[C@H]2NC(=O)C1(c2ccc3c(c2)OC(F)(F)O3)CC1 — remaining binding (cell-free assay, competition with immobilised ligand; 1 µM): 51%
Cc1cnn2ncc(-c3ccnc(N(C)C)n3)c2c1 — remaining binding (binding; 1 µM): 77%
CN(C)CC#Cc1ccc(OCCCc2sc(N3CCc4cccc(C(=O)Nc5nc6ccccc6s5)c4C3)nc2C(=O)O)c(F)c1 — remaining binding (cell-free assay, competition with immobilised ligand; 1 µM): 100%
COc1ccnn2ncc(-c3ccnc(N(C)C)n3)c12 — remaining binding (binding; 1 µM): 100%
O=C(O)[C@H]1[C@H](Cn2nnc3ccccc3c2=O)CC[C@@H]1C(=O)c1ccc(OCCC2CCOCC2)cc1 — remaining binding (cell-free assay, competition with immobilised ligand; 1 µM): 100%
COc1ncc2cc3ccccc3nc2c1C#N — remaining binding (cell-free assay, competition with immobilised ligand; 5 µM): 100%
CN(c1nccc(-c2cnn3ncccc23)n1)C1CC1 — remaining binding (binding; 1 µM): 99%
Cc1cc(C)c(-n2ccn3nc(-c4cccnc4)cc23)cc1NC(=O)c1cc(C#N)cc(S(F)(F)(F)(F)F)c1 — remaining binding (cell-free assay, competition with immobilised ligand; 0.1 µM): 95.6%
